The values that follow come from ChEMBL document CHEMBL1153017 (Bioorg Med Chem, 2009).

The structures appear in SMILES notation.

For data set [1], the system named is Rattus norvegicus. In words: Antiinflammatory activity in Wistar rat assessed as inhibition of carrageenan-induced paw edema at 150 mg/kg, po administered 30 mins before carrageenan challenge measured after 0.5 hrs. The data set is classed as functional. In short, it runs like this: (§1)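 Rats dosed orally with a suspension in 0.5% w/v aqueous carboxymethyl cellulose; controls got vehicle alone. 30 min later, 0.1 mL of fresh 1% carrageenan in normal saline injected subplantar into the right hind paw. Paw thickness measured by skin caliper at 0.5, 1, 2, 3, 4 and 5 h. % edema inhibition = [(VR−VL)control − (VR−VL)treated]/(VR−VL)control × 100. Values are means ± SEM.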
(In the carrageenan paw model, swelling and tenderness develop within hours.)

The subject of data set [2] is Rattus norvegicus. In words: Gastrointestinal toxicity in Wistar rat assessed as complete damage of mucosal layer and ulceration of submucosal cells at 150 mg/kg, po after 24 hrs by electron microscopy. Format: organism-based, Submucosa. On the set-up: dose 150 mg/kg, route oral. Conditions: in vivo. In outline: (§2)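 Male Wistar rats (150–200 g), three per group, fasted 12 h with water available. Given a daily oral dose in 0.5% CMC (1 mL suspension) for four successive days; control group got vehicle. Food withheld until 24 h after the last dose, then rats killed. Stomachs opened along the greater curvature, rinsed in saline, and random specimens examined by scanning electron microscopy after glutaraldehyde/osmium fixation, ethanol dehydration and amyl acetate.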

The test system of data set [3] is Rattus norvegicus. Put plainly: Antiinflammatory activity in Wistar rat assessed as inhibition of carrageenan-induced paw edema at 150 mg/kg, po administered 30 mins before carrageenan challenge measured after 3 hrs. Format: functional. In outline:
as §1

Data set [4] has as its system Rattus norvegicus. In words: Antiinflammatory activity in Wistar rat assessed as inhibition of carrageenan-induced paw edema at 150 mg/kg, po administered 30 mins before carrageenan challenge measured after 5 hrs. The data set is classed as functional. In short, it runs like this: as §1
The subject of data set [5] is Rattus norvegicus. Put plainly: Antiinflammatory activity in Wistar rat assessed as inhibition of carrageenan-induced paw edema at 150 mg/kg, po administered 30 mins before carrageenan challenge measured after 4 hrs. The data set is classed as functional. In outline:
as §1

For data set [6], the system named is Rattus norvegicus. Put plainly: Antiinflammatory activity in Wistar rat assessed as inhibition of carrageenan-induced paw edema at 150 mg/kg, po administered 30 mins before carrageenan challenge measured after 2 hrs. Format: functional. In outline: as §1
The subject of data set [7] is Rattus norvegicus. In words: Antiinflammatory activity in Wistar rat assessed as inhibition of carrageenan-induced paw edema at 150 mg/kg, po administered 30 mins before carrageenan challenge measured after 1 hr. The data set is classed as functional. In short, it runs like this: as §1
The species named for data set [8] is Rattus norvegicus. Put plainly: animal or person. Conditions: Wistar, po, read-out: INH.
The species named for data set [9] is Rattus norvegicus. Put plainly: animal or person. Conditions: Wistar, po, read-out: INH. This is another data set of the same source.
Data set [10] is filed under the species Rattus norvegicus. In words: animal or person. As to conditions: Wistar, po, read-out: INH. The source holds these as a separate data set.
The species entered for data set [11] is Rattus norvegicus. Put plainly: animal or person. Conditions: Wistar, po, read-out: INH. The source holds these as a separate data set.
The species named for data set [12] is Rattus norvegicus. In words: animal or person. Conditions: Wistar, po, read-out: INH. This is another data set of the same source.
Data set [13] is filed under the species Rattus norvegicus. Put plainly: animal or person. Conditions: Wistar, po, read-out: INH. This is another data set of the same source.
Data set [14] relates to Rattus norvegicus. Put plainly: Antiinflammatory activity in Wistar rat assessed as inhibition of carrageenan-induced paw edema at 20 mg/kg, po administered 30 mins before carrageenan challenge measured after 1 hr. The data set is classed as functional. In short, it runs like this:
as §1

The test system of data set [15] is Rattus norvegicus. In words: Antiinflammatory activity in Wistar rat assessed as inhibition of carrageenan-induced paw edema at 20 mg/kg, po administered 30 mins before carrageenan challenge measured after 2 hrs. The data set is classed as functional. In outline: as §1
Data set [16] concerns Rattus norvegicus. In words: Antiinflammatory activity in Wistar rat assessed as inhibition of carrageenan-induced paw edema at 20 mg/kg, po administered 30 mins before carrageenan challenge measured after 5 hrs. Format: functional. In outline:
as §1

The test system of data set [17] is Rattus norvegicus. Put plainly: Antiinflammatory activity in Wistar rat assessed as inhibition of carrageenan-induced paw edema at 20 mg/kg, po administered 30 mins before carrageenan challenge measured after 0.5 hrs. Format: functional. In short, it runs like this:
as §1

The subject of data set [18] is Rattus norvegicus. In words: Antiinflammatory activity in Wistar rat assessed as inhibition of carrageenan-induced paw edema at 20 mg/kg, po administered 30 mins before carrageenan challenge measured after 3 hrs. The data set is classed as functional. In short, it runs like this: as §1
The subject of data set [19] is Rattus norvegicus. Put plainly: Antiinflammatory activity in Wistar rat assessed as inhibition of carrageenan-induced paw edema at 20 mg/kg, po administered 30 mins before carrageenan challenge measured after 4 hrs. The data set is classed as functional. In short, it runs like this: as §1
Data set [20] can be described thus: Chemical stability in HCl buffer of pH 1.2 simulating gastric fluid. Conditions: simulated gi fluid. The data set is classed as physicochemical. In outline: (§3)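 Hydrolysis run in pH 1.2 HCl buffer or pH 7.4 phosphate buffer, each with 1% Tween 20 and ionic strength 0.2 (KCl). Started by adding 200 µL of a 3 mg/mL methanol or acetonitrile stock to 9.8 mL of prewarmed buffer, held at 37 °C. Aliquots (20 µL) taken over time; remaining ester measured by HPLC.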

Another data set is filed under the species Homo sapiens. Put plainly: Stability in human plasma assessed as hydrolysis half life.
Data set [21] can be described thus: Chemical stability in phosphate buffer of pH 7.4 simulating intestinal fluid. Format: physicochemical. As to conditions: simulated gi fluid. In short, it runs like this:
as §3

The test system of data set [22] is Rattus norvegicus. In words: Gastrointestinal toxicity in Wistar rat assessed as complete damage of mucosal layer and ulceration of submucosal cells at dose equivalent to 150 mg/kg of ibuprofen, po after 24 hrs by electron microscopy. The data set is classed as organism-based, Submucosa. On the set-up: dose 150 mg/kg, route oral. As to conditions: in vivo. In outline: as §2

Turning to `CC(C)Cc1ccc(C(C)C(=O)O)cc1` (stereo not drawn) [IBUPROFEN], the inhibition in vivo at 150 mg/kg with Rattus norvegicus [1] is 16.7%; in the data set on Rattus norvegicus [3], 62.5%; in the data set with Rattus norvegicus [4] it was 41.7%; in the data set with Rattus norvegicus [5], 50%; in the data set with Rattus norvegicus [6] it was 45.8%; with Rattus norvegicus [7] it was 16.7%. In the data set on Rattus norvegicus [2], the Activity entry is recorded as “Toxic”.
For `COc1ccc2cc([C@H](C)C(=O)O)ccc2c1` [NAPROXEN], the inhibition in vivo at 40 mg/kg in the data set filed under Rattus norvegicus [8] was found to be 9.4%; in the data set filed under Rattus norvegicus [9], 46.9%; in the data set listed under Rattus norvegicus [10], 37.5%; in the data set filed under Rattus norvegicus [11] it was 18.8%; in the data set listed under Rattus norvegicus [12], 16.3%; in the data set listed under Rattus norvegicus [13], 28.1%.
Consider `Cc1cccc(Nc2ccccc2C(=O)O)c1C` [MEFENAMIC ACID], for which the inhibition in vivo at 20 mg/kg came to 18.3% in the data set on Rattus norvegicus [14]; 33.3% in the data set on Rattus norvegicus [15]; 33.3% with Rattus norvegicus [16]; 16.7% in the data set with Rattus norvegicus [17]; 41.7% in the data set on Rattus norvegicus [18]; 45.8% in the data set with Rattus norvegicus [19].
For orientation: half-life means how long it takes for the measured level to halve. Regarding `COc1ccc2cc(C(C)C(=O)OCn3c(=O)oc4ccc(Cl)cc43)ccc2c1` (stereo not drawn), the Stability entry is “Stable” in [20] and 1 days in data set [21]. Further, the half-life in the data set filed under Homo sapiens came to 34 min.
Take `Cc1cccc(Nc2ccccc2C(=O)OCn2c(=O)oc3ccc(Cl)cc32)c1C`: the Stability result is “Stable” in data set [20] and 1 days in data set [21].
On to `CC(C)Cc1ccc(C(C)C(=O)OCn2c(=O)oc3ccc(Cl)cc32)cc1` (stereo not drawn), for which the Activity result in the data set with Rattus norvegicus [22] is given as “Non-toxic”. The Stability result in data set [20] is “Stable”; in [21] it was 1 days. Besides, in the data set listed under Homo sapiens, the half-life came out at 37 min.
